# Article PMC3684024 (Science translational medicine, 2013)
# Assays:
# [1] = tested on: EAE; conditions: cited from earlier work
# [2] = ref [12]; cited from earlier work
# [3] = biological target: bovine insulin (beta chain) aggregation (Bos taurus, UniProt P01317); assay: Chaperone assay: inhibition of DTT induced insulin aggregation; assay type: biochemical
# Method in brief: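 Bovine insulin (150 µg) in 100 mM NaCl, 20 mM Tris pH 7.4, with or without varying peptide or protein concentrations, at 37°C; some runs at pH 5. Reduction is started at time zero with DTT (100 mM stock). Aggregation is followed as absorbance at 360 nm over 20 min. In time-of-addition runs, small heat shock protein or fibrils are added 3, 10 or 16 min after DTT, with a buffer-only addition as dilution control.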
# [4] = tested on: insulin fibril formation; assay: Inhibition of insulin amyloid fibril formation; assay type: biochemical, bovine; conditions: ThT fluorescence ex 440 nm, em 485 nm (fig. S2)
# Method in brief: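 Fibril formation is tracked in the DTT-reduced insulin chaperone reaction: bovine insulin in NaCl/Tris pH 7.4 at 37°C, with or without test peptide fibrils. Thioflavin T is added from a 10 µM solution and fluorescence is read at 485 nm with excitation at 440 nm on a microplate reader.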
# [5] = tested on: animal models of stroke, cardiac and retinal ischemia-reperfusion injury; conditions: cited from earlier work
# [6] = tested on: plasma proteins; conditions: ref [13], cited from earlier work
# Sequence of bovine insulin (beta chain) aggregation (P01317 25-54 limits assumed): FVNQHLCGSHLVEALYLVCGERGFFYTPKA
substance,measurement,setting,value
"73–92 of HspB5: linear peptide region within HspB5, residues 73–92 (DRFSVNLDVKHFSPEELKVK; UniProt P02511 73-92, looked up, fragment)",reduction of paralysis and histological neuroinflammation in EAE,[1]; ref [12],"therapeutic, reducing paralysis and histological neuroinflammation in EAE"
same,chaperone activity,[2],exhibited chaperone activity
Aβ 1–40: peptide from amyloid β A4,anti-inflammatory effect in EAE,"[1]; ameliorating paralysis and reducing brain inflammation, ref [6]",effective anti-inflammatory agents
HspB5: amyloid forming small heat shock protein,inhibition of insulin aggregation when given at time 0,[3]; 150 µg HspB5 given at time 0,fully inhibitory dose when given at time 0
same,effect on light scattering when added 3 min after DTT,[3]; 150 µg HspB5 or Tau fibrils added three minutes after dithiothreitol (fig. S3),rapid increase in light scattering
same,effect on light scattering when added at 10 and 16 minutes,[3]; added 10 and 16 minutes after initiation,"increase in light scattering, albeit less of an increase at longer than earlier time points"
same,effect on insulin fibrillization after initiation,"[3]; added after initiation of fibril formation (figs. S3, S4)",can increase the light scattering after initiation of fibril formation
same,inhibition of insulin fibril formation,[4],effective inhibitors of insulin fibril formation
same,therapeutic effect in stroke model,[5]; ref [3],therapeutic
same,therapeutic effect in cardiac and retinal ischemia-reperfusion injury,"[5]; ref [4], [5]",therapeutic
same,number of ligands precipitated from plasma,[6]; enriched and temperature dependent binding,approximately 70
same,"ligands that are acute phase, complement or coagulation proteins",[6],Greater than 50%
same,therapeutic effect in animal models of multiple sclerosis,[1]; ref [2],therapeutic
